# KCNQ1 act = potentiators or activators of human KCNQ1 potassium channel | P51787 | CHO-K1 KCNQ1, thallium flux FluxOR fluorescence; stronger effect = higher value | B-score at 10 µM | 0.35% of 310,000 active;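 active = fluorescence ratio B-score, a plate-corrected score, at least three library SD, with initial intensity B-score within 5 SD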
# Target sequence (P51787 whole entry, looked up): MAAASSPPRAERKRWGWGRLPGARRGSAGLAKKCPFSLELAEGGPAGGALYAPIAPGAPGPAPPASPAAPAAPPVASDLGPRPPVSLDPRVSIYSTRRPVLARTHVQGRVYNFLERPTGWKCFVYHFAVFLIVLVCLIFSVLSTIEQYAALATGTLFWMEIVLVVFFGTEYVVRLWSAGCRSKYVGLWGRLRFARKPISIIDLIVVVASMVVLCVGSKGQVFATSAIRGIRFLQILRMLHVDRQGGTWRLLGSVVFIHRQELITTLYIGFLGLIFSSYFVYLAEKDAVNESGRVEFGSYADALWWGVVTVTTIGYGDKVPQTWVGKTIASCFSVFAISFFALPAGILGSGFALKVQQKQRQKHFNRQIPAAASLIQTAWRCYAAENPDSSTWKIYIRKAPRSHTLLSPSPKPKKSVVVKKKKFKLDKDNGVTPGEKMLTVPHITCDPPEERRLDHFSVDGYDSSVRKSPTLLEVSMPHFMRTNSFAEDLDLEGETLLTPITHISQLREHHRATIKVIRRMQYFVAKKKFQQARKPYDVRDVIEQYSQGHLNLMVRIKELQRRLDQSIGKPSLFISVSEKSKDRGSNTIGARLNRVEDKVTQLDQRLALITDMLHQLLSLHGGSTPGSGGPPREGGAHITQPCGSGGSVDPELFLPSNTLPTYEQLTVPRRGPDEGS
#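 assay system = CHO-K1 cells stably expressing KCNQ1 | medium = assay buffer, equal DMSO in all wells | timing = 37 °C overnight plating, 90-min dark dye load, 20-min compound pretreatment | measured by = kinetic FluxOR thallium fluorescence, 10-s 1-Hz baseline, 110-s post-stimulus read | measure = fluorescence change relative to baseline, converted to B score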
# KCNK9 inh-1 = blocks the human KCNK9 two-pore domain potassium channel; Q9NPC2; AID 488922; HEK293 KCNK9, FluxOR thallium flux fluorescence; stronger effect = lower value; 1.2% of 310,000 active; B-score at 10 µM;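 active = ratio B-score over 3 SD below the library mean, with starting fluorescence within 5 SD of its mean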;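 note: negative B-score means less thallium flux so channel inhibition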
# KCNQ1 inh = inhibitors of human KCNQ1 potassium channel | P51787 | CHO-K1 KCNQ1, FluxOR thallium flux fluorescence; stronger effect = higher value | B-score at 10 µM | 1.3% of 310,000 active | AID 2642;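 active = compounds whose thallium flux B-score, printed positive for inhibition, exceeds three library SD while starting fluorescence stays within three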;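 note: channel opened by potassium depolarization with thallium stimulus after 20 min compound exposure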
# hERG protect = hERG (human) protection from proarrhythmic block. 0.51% of 310,000 active. activation (rescue from dofetilide block), less the hit threshold, % at 10 µM. Q12809. AID 1511. CHO-hERG, FluxOR thallium flux, dofetilide IC70 present;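 active = activation above the mean of controls blocked by dofetilide plus 5 SD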;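 note: thallium influx through hERG after potassium depolarization seen as dye fluorescence rise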
# KCNK3 inh = human KCNK3 channel inhibition, primary screen. CHO-KCNK3 thallium flux, FluxOR fluorescence; stronger effect = lower value. B-score at 10 µM. 0.84% of 340,000 active;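 active = B-score under library mean minus 4 SD, starting fluorescence ratio at most library mean plus 5 SD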;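 note: more negative B-score means stronger inhibition of thallium flux through KCNK3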
# Kir21 inh = Kir2.1 (mouse) channel inhibition; P35561; 0.85% of 310,000 active; HEK293-Kir2.1, FluxOR thallium flux fluorescence; stronger effect = lower value; B-score at 10 µM;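 active = fluorescence ratio B-score at or below minus 3 SD of library scores, with starting-brightness B-score within 2 SD, cut at about -4.2 in these data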;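 note: channel flux triggered by added potassium and thallium sulfate stimulus; B-score of peak minus minimum fluorescence over baseline after thallium stimulus; more negative B-score means stronger Kir2.1 block with less thallium influx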
# hERG ctr = counter-screen for Kir2.1 inhibitors: effect on human hERG | shares compounds with Kir21 inh | inhibition, % at 10 µM | hERG-expressing cells, thallium flux | 20% of 320 active | AID 2236;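 note: host cells are CHO cells stably expressing hERG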
# KCNK9 inh-2 = tests whether Kir2.1 inhibitors also affect human KCNK9 | shares compounds with Kir21 inh | KCNK9-expressing cells, ion flux inhibition | inhibition, % at 10 µM | 5% of 320 active | AID 2329
# Kir2-1 patch inh = mouse Kir2.1 inward rectifier channel inhibition; Kir2.1 cells, automated patch-clamp current inhibition; 71% of 320 active; shares compounds with Kir21 inh; AID 463252; inhibition, % at 25 µM
# * marks the source's active call; other numbers are inactive results; i = inactive; nt = not tested or not shown. In the library only some 3.7% were active in any assay of this set; here they are far more common. Unless noted, the rule behind the calls is not given here.
SMILES,KCNQ1 act,KCNK9 inh-1,KCNQ1 inh,hERG protect,KCNK3 inh,Kir21 inh,hERG ctr,KCNK9 inh-2,Kir2-1 patch inh
CCN(CCNCC(O)COc1ccccc1C(C)C)c1cccc(C)c1 (stereo not given),i,i,i,-21,i,-6.4*,61%*,i,i
COc1ccc(CN(C)CC2CCCN(CCc3ccc(F)cc3)C2)cc1OC (stereo not given),i,i,i,-3,i,-6.2*,i,i,22%*
CC(O)CNCCCOc1cccc(Oc2ccccc2)c1 (stereo not given),i,i,i,-5,i,-7.6*,i,i,77%*
CC(C)C[C@@H](CNCC(=O)[C@H](Cc1ccccc1)NC(=O)c1[nH]cnc1C(=O)N[C@@H](C)CN)NC(=O)c1nc[nH]c1C(=O)N[C@@H](C)C(=O)O,nt,nt,nt,nt,i,nt,nt,nt,nt
Cc1cc(OCCOCCNCc2ccccc2)ccc1C(C)C,i,i,i,-17,i,-7.8*,49%*,i,52%*
O=C(O)/C=C/C(=O)N1CCN(c2cccc(Cl)c2)CC1,i,i,i,-18,i,4.3,i,i,i
Cc1ccc2nc(NCc3ccccc3)[nH]c2c1,i,i,i,-21,i,-10*,i,31%*,72%*
C=C(C)COC(=O)c1ccccc1C(=O)OCC1(C)CO1 (stereo not given),nt,nt,nt,nt,i,nt,nt,nt,nt
O=C1C(Cc2c[nH]c3ccccc23)NC(=S)N1Cc1ccccc1 (stereo not given),i,i,i,-12,i,-6.4*,i,i,12%*
Cc1ccc(CN2CCC(c3cc(-c4cccs4)n[nH]3)CC2)cc1,i,i,i,-14,i,-13*,72%*,i,37%*
CC(C)CNc1ncnc2[nH]ncc12,nt,nt,nt,nt,i,nt,nt,nt,nt
COc1cccc(CNc2ccc3[nH]c(=O)[nH]c3c2)c1OCc1ccccc1F,i,i,i,-15,i,-7.4*,i,i,2.2%*
CCOC(=O)C(CSCC(=O)c1ccc(Br)cc1)NC(=O)OC(C)(C)C (stereo not given),i,i,i,-7,nt,-0.36,nt,nt,nt
C#CCNC(=O)C1=C[C@@H](c2ccc(C#C)cc2)C[C@@H](OCc2ccc(CO)cc2)O1,i,i,i,-11,i,-6.3*,i,i,6.4%*
O=C(COc1ccccc1)Nc1nnc(S(=O)(=O)Nc2ccccc2)s1,i,i,i,-9,i,-0.37,nt,nt,nt
COc1cc(C)c(Br)cc1S(=O)(=O)NCCN1CCOCC1,i,i,i,-2,i,-0.09,nt,nt,nt
CSc1ccc(S(=O)(=O)N2CCC(C(=O)NCCN3CCOCC3)CC2)cc1,i,i,i,-12,i,-0.58,nt,nt,nt
Cc1cc(NC(=O)CSc2nc(CC(C)(C)C)nc3c2c(=O)n(C)c(=O)n3C)no1,i,i,i,-9,i,3.6,i,i,i
Cc1cc(S(=O)(=O)Nc2cc(C)c(O)c(C)c2)c(C)s1,i,i,i,-3,i,-6.7*,i,i,18%*
CC(Cc1cccs1)NC(=S)Nc1ccc(Cl)c(Cl)c1 (stereo not given),i,i,i,-6,i,-0.19,nt,nt,nt
Cc1cc(Cl)ccc1OC(C)C(=O)NC(C)C1CCCO1 (stereo not given),i,i,i,-10,i,-8.5*,i,i,9.2%*
C=CCn1c(SCc2cccc(C#N)c2)nnc1-c1ccccc1O,i,i,i,-5,i,-5.9*,i,i,24%*
CCOc1ccc(S(=O)(=O)Nc2ccc3c(c2)OCO3)cc1,i,i,i,-9,i,0.58,nt,nt,nt
O=C1CN(S(=O)(=O)c2cccc(Cl)c2Cl)c2ccccc2N1,i,i,i,-7,i,-5.7*,i,i,i
CCOc1cccc(CNCc2cccnc2)c1OCc1ccccc1,i,i,i,-1,i,-7.5*,i,i,40%*
SMILES,KCNQ1 act,KCNK9 inh-1,KCNQ1 inh,hERG protect,KCNK3 inh,Kir21 inh,hERG ctr,KCNK9 inh-2,Kir2-1 patch inh
COc1ccc(C(C(=O)NCc2ccccc2)N(Cc2cccnc2)C(=O)c2snc(C(N)=O)c2N)cc1OC (stereo not given),i,i,i,-21,i,1.9,nt,nt,nt
CCC(=O)OCc1c(C(F)(F)F)nn(C)c1Sc1ccc(F)cc1,i,i,i,-20,i,-8.4*,i,i,31%*
Cc1cccc(NCc2ccc(O)c3ncccc23)c1C,i,i,i,-10,i,0.55,nt,nt,nt
Cc1cc(C)c(CN2CCCC(CNC(=O)c3ccc(F)cc3)C2)c(-n2cccn2)c1 (stereo not given),i,i,i,-25,i,-2,nt,nt,nt
CC(NS(=O)(=O)c1ccc(Br)cc1)c1ccccc1 (stereo not given),i,i,i,-8,i,-6*,i,i,54%*
Cc1cc([N+](=O)[O-])ccc1NC(=O)CSc1nnc(C)n1C,i,i,i,0,i,2.2,nt,nt,nt
Clc1ccc(N=c2ssnc2Cl)nc1,i,i,i,-15,i,0,nt,nt,nt
CCCCN(Cc1ccco1)S(=O)(=O)c1csc(C(N)=O)c1,i,i,i,-9,i,-7.2*,i,i,46%*
CC(C)C[C@H]1CNC(=O)C(=O)N1CC1CCN(CC2CCC(C(C)(C)C)CC2)CC1 (stereo not given in full),nt,nt,nt,nt,i,nt,nt,nt,nt
CC(=O)N(C)c1ccc(OCC(O)COc2ccc(N(C)C(C)=O)cc2)cc1,i,i,i,-6,i,-0.03,nt,nt,nt
CSc1ccc(CN2CCC(Cc3ccccc3)CC2)cc1,i,i,i,-8,i,-16*,67%*,i,33%*
O=C(c1ccco1)N1CCN(C(=O)c2ccccc2NS(=O)(=O)c2ccc(F)cc2)CC1,i,i,i,-11,i,0.8,nt,nt,nt
Cc1cc(Br)c(Oc2cc(NN3CCCCC3)c([N+](=O)[O-])cc2[N+](=O)[O-])c(Br)c1,nt,nt,nt,nt,i,nt,nt,nt,nt
CC(C)(C)c1cc(Cl)ccc1OCCOCCN1CCCC1,i,i,i,-8,i,-9.6*,58%*,i,9.2%*
O=C(CCl)N1CCN(S(=O)(=O)Cc2ccccc2)CC1,nt,nt,nt,nt,i,nt,nt,nt,nt
Cn1c(SCc2cccc([N+](=O)[O-])c2)nc2ccccc2c1=O,nt,nt,nt,nt,i,nt,nt,nt,nt

# High-throughput results (PubChem)
